Measured values from different studies.
Compare with care: the assays were run in different laboratories.
Cell line: MCF7
Effect on: cell growth or viability

| Structure (SMILES) | method | time | GI50 [µM] |
| --- | --- | --- | --- |
| COc1cc2c(OC)nc3c4cc5c(cc4cc(OCCN(C)C)c3c2cc1OC)OCO5 | MTT | 72 h | > 100 |
| COc1ccc(C(=O)/C=C/c2cccc3ccccc23)cc1S(N)(=O)=O | SRB | 48 h | 2.1 |
| COc1cc2c(OC)nc3c4cc5c(cc4cc(OCCCN(C)C)c3c2cc1OC)OCO5 | MTT | 72 h | 27 |
| COc1ccc(-c2ccc(-c3ccc(C(=N)N)nc3)s2)cc1 | SRB | – | 1.74 |
| COc1cc2c(OC)nc3c4cc5c(cc4cc(O)c3c2cc1OC)OCO5 | MTT | 72 h | 13 |
| COc1ccc(C(=O)/C=C/c2ccc3ccccc3c2)cc1S(N)(=O)=O | SRB | 48 h | 1.6 |
| COc1cc2c(cc1O)CC[C@@H]1[C@@H]2CC[C@]2(C)[C@@H](O)CC[C@@H]12 | SRB | 96 h | 0.6 |
| COc1cc(C(CC(=O)c2ccc(Br)cc2)NCCc2ccc(O)c(O)c2)ccc1O (stereo not drawn) | MTT | – | 0.02 |
| COc1ccc(-c2ccc(-c3ccc(C(=N)N)nc3)s2)cc1Cl | SRB | – | 1.75 |
| COc1ccc(C(=O)/C=C/c2cccc(Br)c2)cc1S(N)(=O)=O | SRB | 48 h | 1.6 |
| COc1cc(C(CC(N)=O)NCCc2ccc(O)c(O)c2)ccc1O (stereo not drawn) | MTT | – | 26.2 |
| COc1ccc(C(=O)/C=C/c2cccc(Cl)c2Cl)cc1S(N)(=O)=O | SRB | 48 h | 3.2 |
| COc1cc(C(CC(=O)c2ccc(Cl)cc2)NCCc2ccc(O)c(O)c2)ccc1O (stereo not drawn) | MTT | – | 1.09 |
| COc1cc2c(Nc3ccc(Br)cc3F)ncnc2cc1OCC1CCN(C)CC1 | MTT | 72 h | 0.25 |
| CCN(CC)CCCOc1cc2cc3c(cc2c2nc(OC)c4cc(OC)c(OC)cc4c12)OCO3 | MTT | 72 h | 23 |
| COc1ccc(C(=O)/C=C/c2c(F)cccc2Cl)cc1S(N)(=O)=O | SRB | 48 h | 2.2 |
| COc1cc(C(CC(=O)c2ccc(C)cc2)NCCc2ccc(O)c(O)c2)ccc1O (stereo not drawn) | MTT | – | 5.2 |
| Cc1ccc(C)c(COc2cc(NC(=O)c3ccc4c(c3)OCO4)ccc2N(C)S(C)(=O)=O)c1 | SRB | 48 h | 0.12 |
